Results reported in ChEMBL document CHEMBL3992541, “Combined treatment with zingerone and its novel derivative synergistically inhibits TGF-β1 induced epithelial-mesenchymal transition, migration and invasion of human hepatocellular carcinoma cells” (2017).
Activity calls are given as the source filed them. No cut-off for these calls is given here.

What was measured:
SNU-182 [1] = test: Inhibition of TGFbeta1-induced epithelial-mesenchymal transition in human SNU182 cells assessed as reduction in MMP2 mRNA expression at 12.5 uM preincubated for 2 hrs followed by TGFbeta1 addition measured after 48 hrs by qRT-PCR method; format: functional, cell-based
Summary of the method: (§1)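 SNU182 cells pretreated 2 h with single agents (12.5 or 40 µM) or the mixture (20 or 40 µM), then TGF-β 5 ng/ml for 48 h. MMP-2 and MMP-9 mRNA measured by RT-PCR with densitometry and by qRT-PCR, fold change by the 2^-ΔΔCt method. Mean±SD of triplicates.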

SNU-182 [2] = test: Growth inhibition of human SNU182 cells assessed as cell survival at 12.5 uM after 48 hrs by CCK8 assay relative to control; format: functional; settings: SNU-182, 48 h, read-out: Survival
Summary of the method: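 SNU182 human hepatocellular carcinoma cells were exposed to compound at 6.25, 12.5, 25, 50 and 100 µM in serum-free DMEM for 48 h. Viability was read by CCK-8, where WST-8 is reduced by cellular dehydrogenases to a soluble formazan, and expressed as survival relative to vehicle control. Values are mean±SD of triplicates.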

SNU-182 [3] = test: Growth inhibition of human SNU182 cells after 48 hrs by CCK8 assay; format: functional, cell-based
SNU-182 [4] = test: Growth inhibition of human SNU182 cells at <12.5 uM after 48 hrs by CCK8 assay; format: functional, cell-based
SNU-182 [5] = test: Inhibition of TGFbeta1-induced epithelial-mesenchymal transition in human SNU182 cells assessed as reduction in MMP9 mRNA expression at 12.5 uM preincubated for 2 hrs followed by TGFbeta1 addition measured after 48 hrs by qRT-PCR method; format: functional, cell-based; summary of the method: as §1
SNU-182 [6] = test: Inhibition of TGFbeta1-induced epithelial-mesenchymal transition in human SNU182 cells assessed as reduction in upregulation of Snail expression at 12.5 uM preincubated for 2 hrs followed by TGFbeta1 addition measured after 48 hrs by Western blot method; format: functional, cell-based
Summary of the method: (§2)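 SNU182 cells pretreated 2 h with single agents (12.5 or 40 µM) or the mixture (20 and 40 µM), then stimulated with TGF-β1 5 ng/ml for 48 h. E-cadherin and Snail protein detected by Western blot, with GAPDH as loading control.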

SNU-182 [7] = test: Inhibition of TGFbeta1-induced epithelial-mesenchymal transition in human SNU182 cells assessed as reduction in downregulation of E-cadherin expression at 12.5 uM preincubated for 2 hrs followed by TGFbeta1 addition measured after 48 hrs by Western blot method; format: functional, cell-based; summary of the method: as §2

CCCCC/C=C/C(=O)CCc1ccc(O)c(OC)c1 [SHOGAOL]
inhibition (SNU-182 [1]): inactive
viability at 12.5 µM (SNU-182 [2]): > 90%
growth inhibition (GI) (SNU-182 [3]): Dose-dependent effect
growth inhibition (GI) (SNU-182 [4]): inactive
inhibition (SNU-182 [5]): inactive
inhibition (SNU-182 [6]): inactive
inhibition (SNU-182 [7]): inactive
